This note sets out measurements from the EternaBench riboswitch data.

The data set relates to MS2 coat protein. As to the kind of experiment: apparent Kd, MS2 coat protein; higher = weaker binding; RNA-MaP array; FMN 200 µM where present. Put shortly: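 The apparent Kd is the median of filtered binding-curve fits, one per cluster, to green signal normalised to red-channel RNA signal and control-cluster median Fmax. The clusters were on Illumina sequencing chips, and stalled E. coli RNA polymerase had transcribed the designs on them. Titration used SNAP-549-labelled MS2 coat protein from 0.7 or 1.5 nM, doubling to 3 µM, without and then with constant ligand, in 100 mM Tris-HCl pH 7.5, 80 mM KCl, 4 mM MgCl2, BSA, DTT, yeast tRNA and Tween-20.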

Where [1] appears, read: designed as: OFF switch for flavin mononucleotide, no ligand.
The mark [2] stands for this setting: ligand present: flavin mononucleotide, designed as: OFF switch for flavin mononucleotide.
The mark [3] stands for this setting: designed as: ON switch for flavin mononucleotide, no ligand.
Setting [4] is: ligand present: flavin mononucleotide, designed as: ON switch for flavin mononucleotide.

As to “GACUGCAUGUAAGGAUAUCGACUGGAUAACAGUCGAGAAGGUACAUGAGGAUCACCCAUGUAAUAAGAUCAAUAAUAAGCAGUC”, the “apparent Kd” value stood at 14.4 nM under setting [1] and 31.3 nM under setting [2].
The like results for “GCUAGUAUUGCAGGAUAUUGAUAUUAAUUAUGGCAAGAAGGGCAUUACAUGAGGAUCACCCAUGUUUUCCUUAGUCAUACUAGC” were, in that order, 5.33 nM and 5.39 nM.
On to “GGACAUUUACAGAAGGGCAAGCUCGAAAGAGGAGAAAGAGAACGAGCUUGCAGGAUAUGUUGAACAUGAGGAUCACCCAUGUCU”, for which the “apparent Kd” value runs as follows: under setting [3], 9.75 nM; under setting [4], 7.69 nM.
The like results for “UAAACAUGAGGAUCACCCAUGUAAAGAUCGGUAGUAGAGAGUGAGGAUAUACUAAAAUUUAUAGAGUAGAAGGCACUGGGUUCU” were, in that order, 38.4 nM and 28.6 nM.
Take “CAGAGGAUGUAAGGAUAUCGUCAGGAAUACUGACGAGAAGGUACAUGAGGAUCACCCAUGUAACUCUAAUAAUAAUAACCUCUG”: the “apparent Kd” value by setting is: under setting [1], 12.6 nM; under setting [2], 16.4 nM.
As for “GGUUAUUGCAAGGAUAUGCUUUUUUUUGAAAUUGCAGAAGGUGCAACAUGAGGAUCACCCAUGUUGGAUGGGUU”, the “apparent Kd” value is 166 nM under setting [1] and 125 nM under setting [2].
As for “GGCUGUCUCGCAGGAUAUGCUGAUCAGAAACUAGCAGAAGGGUGAUCCAGUCGAGGUUUGACAUGAGGAUCACCCAUGUGGAGU”, the “apparent Kd” value is 29.4 nM under setting [3] and 55.8 nM under setting [4].
“AAACAAGCAGGGAUGCUUCGCAGGGAGGAUAUCUGACUGGGCGGACAUGAGGAUCACCCAUGUACAGAGAAGGCCCAAAGCACC”: the “apparent Kd” value reads like this: under setting [1], 620 nM; under setting [2], 32 nM.
Take “UGUUGUAUUACAGGAUAUCUAGUAUUAUUAUUUAGAGAAGGGUAUUCACAUGAGGAUCACCCAUGUAUAUACGAGGAAGUUGUG”: the “apparent Kd” value by setting is: under setting [3], 38.2 nM; under setting [4], 40.1 nM.
Consider “CAUUGACAUGAGGAUCACCCAUGUCAGGAUAUGCUUCAUGACACGAAAGUGUCAUGAAGCAGAAGGGACAUGCC”, for which the “apparent Kd” value runs as follows: under setting [1], 19.4 nM; under setting [2], 31.8 nM.
Regarding “UGCGUUAAGCCCUUAAGUCGUCAACAUGAGGAUCACCCAUGUAGAAGGCAGCGGACGCGGCCGGCUGAGGAUAUACAUGUAGGU”, the “apparent Kd” value stood at 13.3 nM under setting [1] and 16.8 nM under setting [2].
The like results for “CGUUAAUCCUAGGAUAUGCUAGACGAAAGUCUAGCAGAAGGAGGAACAUGAGGAUCACCCAUGUGUCCUAAACG” were, in that order, 16.8 nM and 26.7 nM.
The like results for “UUAUUAUAUGUAGGAUAUGCAUAUUGUUGUUAUGCAGAAGGACAUGAGGAUCACCCAUGUAUAUUAUUGUUAUAUAUUGUAUAU” were, in that order, 24.6 nM and 30.5 nM.
In the case of “ACACGGUAUGUAGGAUAUGCAUAGCAUUGCUAUGCAGAAGGACAUGAGGAUCACCCAUGUAUGUAUUCCAUACUAAUCCCGUGA”, the “apparent Kd” value under setting [1] was determined as 5.78 nM and the “apparent Kd” value under setting [2] turned out to be 5.88 nM.
As for “AAAGCAUACCGAGGAUAUUCAUAUAAUAAAUAAACAUGAGGAUCACCCAUGUGGCGAAAGCCUAGGGAGAAGGCGGAAUGCUAA”, the “apparent Kd” value was found to be 197 nM under setting [3] and 24.6 nM under setting [4].
As to “UUGAUAAGGAGAGGAUAUUGACAUGAGGAUCACCCAUGUACAUGGGAAUAUUUACUGAAUUCUUACGAGAAGGCUUACAUAUUU”, the “apparent Kd” value under setting [1] was 124 nM and the “apparent Kd” value under setting [2] turned out to be 66.7 nM.
The like results for “GUCGAAGCUGUACCAGUCGACGGUCAGGAUAUACAUGAGGAUCACCCAUGUGCUAUUGAUACUAUGUAGAAGGGACCCACCGCA” were, in that order, 10.7 nM and 11.2 nM.
On to “CUGUUAUAGGUCCAGAAUUACAACAUGAGGAUCACCCAUGUGCAGGAUAUCGGGUUGAUAGGCGACGAGAAGGGCAUAGUCACG”, for which the “apparent Kd” value under setting [1] came to 76.5 nM and the “apparent Kd” value under setting [2] was 79.2 nM.
The like results for “GGUACUCAAAGAGUACCAAUACGAACAUGAGGAUCACCCAUGUAGGAUAUGUUUUCGCCGGAGUAUCAGAAGGACAUGUGCCUA” were, in that order, 10.9 nM and 9.15 nM.
The like results for “GAUUCGGGAGGAUAUACAUGAGGAUCACCCAUGUGUUUUUUGUGUGUUAUGUUAUCGUGUAGAAGGUUUGGGUC” were, in that order, 144 nM and 203 nM.
Regarding “AGGAGAAAUGUAGGAUAUGGGUAUAUAUAUGGGCAAAGCGCAUAUAUAUACCCAGAAGGACAUGAGGAUCACCCAUGUUUCCCU”, the “apparent Kd” value was determined as 12.5 nM under setting [1] and 12.9 nM under setting [2].
For “ACAUGAGGAUCACCCAUGUUCACAUAGGAUAUUGAUUAUAUUGGAUAUAGAAUAUUUAUAAUACACAAGAAGGAUGCAAGAUGG”, the “apparent Kd” value is, setting by setting: under setting [3], 16.4 nM; under setting [4], 13.5 nM.
In the case of “GGAUCCGCUUCCGCCACAUGAGGAUCACCCAUGUGUAUGAACAGAAGGGCGACCUCAAAGAGGGCGCAGGAUAUGUACUCGUAC”, the “apparent Kd” value under setting [3] was 78.3 nM and the “apparent Kd” value under setting [4] worked out at 48.6 nM.
For the sequence “AGAGCCUCGUGAGGAUAUACAUGAGGAUCACCCAUGUAAUAAGAUCAACGGAGGAAACUCCGAAUGUAGAAGGCACGAGGCUCA”, the “apparent Kd” value runs as follows: under setting [1], 37.2 nM; under setting [2], 423 nM.
As to “AAUAAUCAGUAAGGAUAUACUAGCGAUUAGCUUGUAGAAGGUACAGUCUUAUGUAUAACAAAUUAACAUGAGGAUCACCCAUGU”, the “apparent Kd” value under setting [3] turned out to be 9.19 nM and the “apparent Kd” value under setting [4] amounted to 7.65 nM.
As to “GUGGGUCGGGAGGAUAUUCGGGCUCAUGGGCUUGGAGAAGGCUCGACAUGAGGAUCACCCAUGUAAGUGUUCUU”, the “apparent Kd” value under setting [1] worked out at 50 nM and the “apparent Kd” value under setting [2] was 621 nM.
“GGACGUCAGAUUAACAUGAGGAUCACCCAUGUCUUUUGACAUGAGGAUAUGCAACCUAAUUGGUUGCAGAAGGCAUGGACGUCC”: the “apparent Kd” value under setting [3] was determined as 917 nM and the “apparent Kd” value under setting [4] was found to be 85.2 nM.
Turning to “CUCAUGUAAGGAUAUCAGUAGUAAAAAAAUAAAAUUACUACUGAGAAGGUACAUGAGGAUCACCCAUGUCCUGG”, the “apparent Kd” value under setting [1] came out at 33.3 nM and the “apparent Kd” value under setting [2] came out at 17.9 nM.
In the case of “UUAUUAUAUGAAGGAUAUACUUAACAUGAGGAUCACCCAUGUGGUGUUGUGAGUGAGUGAGUUUAGUAGAAGGUCAAUUCUUUU”, the “apparent Kd” value by setting is: under setting [1], 425 nM; under setting [2], 623 nM.
The like results for “GUUUAGUGAGGAUAUGUGGCUUCGAUCGUGCGCGUUCGGCUACAGAAGGCACAUGAGGAUCACCCAUGUUCCUC” were, in that order, 445 nM and 704 nM.
The like results for “CUCUCUGAUCGAGGAUAUCGAGCUUCCGCCCUUCGAGAAGGCGACAUGAGGAUCACCCAUGUAAGGAGGACACUCACUCACACG” were, in that order, 26.4 nM and 22.5 nM.
As for “UAUUAGAUCCGAGGAUAUCCUUAUUAGAAACAUGAGGAUCACCCAUGUAAAGGGAAUUAUUUGUAGGAGAAGGCGGAUUUAGUU”, the “apparent Kd” value is, setting by setting: under setting [3], 67.5 nM; under setting [4], 52.9 nM.
Consider “CCGGAAAUACAGGAUAUAGGAGUCAAUAGACUCCUAGAAGGGUAUACAUGAGGAUCACCCAUGUGUCCUACCGG”, for which the “apparent Kd” value is, setting by setting: under setting [1], 35 nM; under setting [2], 35.6 nM.
On to “AUUUAGAGAGGAUAUAUUAUGUGAAACAUGAGGAUCACCCAUGUAAUAUGAUGGAUAUAAAUAGAAGGCUCAUUUA”, for which the “apparent Kd” value under setting [1] came out at 33 nM and the “apparent Kd” value under setting [2] was 24.4 nM.
In the case of “AGCUGUGGCCGAGGAUAUCUAAUAAUCUCAACCGAAAUAUAAUCGGACAUGAGGAUCACCCAUGUAGAGAAGGCGGUCUCAGCA”, the “apparent Kd” value under setting [1] stood at 36.2 nM and the “apparent Kd” value under setting [2] amounted to 92.8 nM.
In the case of “GGACGUCACAUUAACAUGAGGAUCACCCAUGUCUCUUGACAUGAGGAUAUGGAUCCUAAUUGGAUCCAGAAGGCAUGGACGUCC”, the “apparent Kd” value under setting [3] stood at 1220 nM and the “apparent Kd” value under setting [4] came out at 97.2 nM.

A word on the apparent Kd: it is a dissociation constant that holds for the conditions of the assay.
